Data set [1] has as its target T1, Receptor-type tyrosine-protein phosphatase zeta (Homo sapiens, UniProt P23471). Kind of data set: Inhibition of PTPRZ1 in human HeLa cells assessed as increase in EGF-induced tryrosine phosphorylation at 0.1 to 10 uM incubated for 10 mins after EGF stimulation for 10 mins by ELISA relative to control. It counts as cell-based. An outline of the steps:
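HeLa cells were grown in RPMI-1640 with 10% FBS and seeded at 2 × 10^4 cells/well in triplicate. After 24 h serum starvation, cells received 50 ng/mL EGF for 10 min, then compound at 0.1, 1.0 or 10.0 μM for 10 min, against 0.25% DMSO control. Total phosphotyrosine was measured by a tyrosine-phosphorylation ELISA kit. A rise of at least 10% was the selection criterion.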

Data set [2] concerns the target T1, Receptor-type tyrosine-protein phosphatase zeta. Kind of data set: Inhibition of human recombinant PTPRZ1 using pNPP as substrate at 1 uM by fluorescence spectrometric analysis relative to control. An outline of the steps:
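Screening used single-point testing at 1.0 μM against 0.1 μM human recombinant PTPRZ1 with p-NPP substrate. Phosphate release was detected with a phosphate sensor reagent by fluorescence (excitation 430 nm, emission 450 nm). The cutoff for activity was at least 10% inhibition of phosphatase activity.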

For data set [3] the target is unchanged. In words: Inhibition of human recombinant PTPRZ1 using pNPP as substrate by fluorescence spectrometric analysis. The procedure, abridged: (§1)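 Human recombinant enzyme (PTPRZ1 or PTP1B) was used at 0.1 μM with p-NPP substrate. Released phosphate was detected with a phosphate sensor reagent as a fluorescence increase (excitation 430 nm, emission 450 nm). IC50 was derived from compound concentrations of 0.001–100 μM.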

The target of data set [4] is T2, Tyrosine-protein phosphatase non-receptor type 1 (Homo sapiens, UniProt P18031).
T2 sequence (P18031 whole entry): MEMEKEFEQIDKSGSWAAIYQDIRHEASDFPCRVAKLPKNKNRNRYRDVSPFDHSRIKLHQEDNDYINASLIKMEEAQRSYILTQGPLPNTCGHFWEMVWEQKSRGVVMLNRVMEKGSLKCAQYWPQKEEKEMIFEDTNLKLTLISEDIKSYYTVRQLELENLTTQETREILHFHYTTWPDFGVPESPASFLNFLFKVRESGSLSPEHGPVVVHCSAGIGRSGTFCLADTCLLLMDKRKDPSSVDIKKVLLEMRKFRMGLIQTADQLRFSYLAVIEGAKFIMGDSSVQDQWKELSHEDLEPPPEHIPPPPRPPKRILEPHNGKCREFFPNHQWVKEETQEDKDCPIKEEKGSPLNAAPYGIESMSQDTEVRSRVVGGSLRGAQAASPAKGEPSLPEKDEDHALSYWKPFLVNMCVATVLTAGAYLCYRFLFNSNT
Kind of data set: Inhibition of human recombinant PTP1B using pNPP as substrate by fluorescence spectrometric analysis. An outline of the steps: as §1

The target of data set [5] is T1, Receptor-type tyrosine-protein phosphatase zeta. Kind of data set: Inhibition of PTPRZ1 (unknown origin) using pNPP as substrate preincubated for 15 mins followed by substrate addition measured after 10 mins by spectrophotometric analysis.
Data set [6] shares this target. In words: Inhibition of PTPRZ1 in human SH-SY5Y cells assessed as increase in TrkA tryrosine 490 phosphorylation at 1 to 10 uM after 20 mins by Western blot analysis relative to control. It counts as cell-based. An outline of the steps: (§2)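 Human SH-SY5Y cells were grown in EMEM/F12 (1:1) with 10% FBS at 37 °C, 5% CO2, then switched to serum-free medium. They were treated for 20 min with 1.0, 5.0 or 10.0 μM compound or DMSO vehicle. Lysates (20 μg protein) were western blotted for phospho-TrkA Y490 and phospho-ALK Y1278, reprobed for total TrkA/ALK, detected by ECL and quantified by densitometry. Data are mean ± S.E.M., ANOVA/Tukey.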

For data set [7] the target is unchanged. In words: Inhibition of PTPRZ1 in human SH-SY5Y cells assessed as increase in Alk tryrosine 1278 phosphorylation at 1 to 10 uM after 20 mins by Western blot analysis relative to control. In kind it is cell-based. The procedure, abridged: as §2
On the technique in general: Immunoblotting shows a protein as a band on a membrane.

Another data set has as its system PC-12. Kind of data set: Cytoprotective activity against amphetamine-induced toxicity in rat PC12 cells at 1 uM after 20 hrs by MTT assay. It counts as functional, cell-based. The procedure, abridged:
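Rat PC12 cells were grown in RPMI-1640 with 10% FBS at 10^4 cells/well. They were incubated for 20 h with 1.0 mM amphetamine plus 1.0 μM compound. Viability was read by MTT: cells were washed, given medium with MTT (20 μL of a 5 mg/mL stock) for 4 h, solubilized in DMSO, and absorbance read at 570 nm. Data are mean ± S.E.M., compared by one-way ANOVA with Tukey's test.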
A general note: Formazan colour is commonly taken as a measure of viable cells.

Data set [8] in a line: Drug level in mouse brain at 60 mg/kg after 1 hr by GC-MS analysis. It counts as ADME, organism-based. The settings on record: read-out: Drug uptake. An outline of the steps:
(§3)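 Mice were dosed at 60 mg/kg by oral gavage and killed 1 h later. Brain and plasma were analyzed by GC-MS (EI at 70 eV, full scan m/z 50–600). Plasma (100 μL) was precipitated with three volumes of cold methanol, dried and reconstituted in heptane. The reference was a standard serially half-diluted in heptane from 5 μg/mL. Concentrations were a preliminary estimate.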

A short description of data set [9]: Drug level in mouse plasma at 60 mg/kg after 1 hr by GC-MS analysis. In kind it is ADME, organism-based. The procedure, abridged: as §3

We go through 17 molecules from ChEMBL document CHEMBL4251614, “Development of inhibitors of receptor protein tyrosine phosphatase β/ζ (PTPRZ1) as candidates for CNS disorders” (Eur J Med Chem, 2018).

A word on the inhibition: it is the percentage by which the read-out fell short of the control. The term IC50 denotes the concentration needed to halve the response being measured.

Calls of active or inactive are those of the source.

T1 sequence (P23471 whole entry): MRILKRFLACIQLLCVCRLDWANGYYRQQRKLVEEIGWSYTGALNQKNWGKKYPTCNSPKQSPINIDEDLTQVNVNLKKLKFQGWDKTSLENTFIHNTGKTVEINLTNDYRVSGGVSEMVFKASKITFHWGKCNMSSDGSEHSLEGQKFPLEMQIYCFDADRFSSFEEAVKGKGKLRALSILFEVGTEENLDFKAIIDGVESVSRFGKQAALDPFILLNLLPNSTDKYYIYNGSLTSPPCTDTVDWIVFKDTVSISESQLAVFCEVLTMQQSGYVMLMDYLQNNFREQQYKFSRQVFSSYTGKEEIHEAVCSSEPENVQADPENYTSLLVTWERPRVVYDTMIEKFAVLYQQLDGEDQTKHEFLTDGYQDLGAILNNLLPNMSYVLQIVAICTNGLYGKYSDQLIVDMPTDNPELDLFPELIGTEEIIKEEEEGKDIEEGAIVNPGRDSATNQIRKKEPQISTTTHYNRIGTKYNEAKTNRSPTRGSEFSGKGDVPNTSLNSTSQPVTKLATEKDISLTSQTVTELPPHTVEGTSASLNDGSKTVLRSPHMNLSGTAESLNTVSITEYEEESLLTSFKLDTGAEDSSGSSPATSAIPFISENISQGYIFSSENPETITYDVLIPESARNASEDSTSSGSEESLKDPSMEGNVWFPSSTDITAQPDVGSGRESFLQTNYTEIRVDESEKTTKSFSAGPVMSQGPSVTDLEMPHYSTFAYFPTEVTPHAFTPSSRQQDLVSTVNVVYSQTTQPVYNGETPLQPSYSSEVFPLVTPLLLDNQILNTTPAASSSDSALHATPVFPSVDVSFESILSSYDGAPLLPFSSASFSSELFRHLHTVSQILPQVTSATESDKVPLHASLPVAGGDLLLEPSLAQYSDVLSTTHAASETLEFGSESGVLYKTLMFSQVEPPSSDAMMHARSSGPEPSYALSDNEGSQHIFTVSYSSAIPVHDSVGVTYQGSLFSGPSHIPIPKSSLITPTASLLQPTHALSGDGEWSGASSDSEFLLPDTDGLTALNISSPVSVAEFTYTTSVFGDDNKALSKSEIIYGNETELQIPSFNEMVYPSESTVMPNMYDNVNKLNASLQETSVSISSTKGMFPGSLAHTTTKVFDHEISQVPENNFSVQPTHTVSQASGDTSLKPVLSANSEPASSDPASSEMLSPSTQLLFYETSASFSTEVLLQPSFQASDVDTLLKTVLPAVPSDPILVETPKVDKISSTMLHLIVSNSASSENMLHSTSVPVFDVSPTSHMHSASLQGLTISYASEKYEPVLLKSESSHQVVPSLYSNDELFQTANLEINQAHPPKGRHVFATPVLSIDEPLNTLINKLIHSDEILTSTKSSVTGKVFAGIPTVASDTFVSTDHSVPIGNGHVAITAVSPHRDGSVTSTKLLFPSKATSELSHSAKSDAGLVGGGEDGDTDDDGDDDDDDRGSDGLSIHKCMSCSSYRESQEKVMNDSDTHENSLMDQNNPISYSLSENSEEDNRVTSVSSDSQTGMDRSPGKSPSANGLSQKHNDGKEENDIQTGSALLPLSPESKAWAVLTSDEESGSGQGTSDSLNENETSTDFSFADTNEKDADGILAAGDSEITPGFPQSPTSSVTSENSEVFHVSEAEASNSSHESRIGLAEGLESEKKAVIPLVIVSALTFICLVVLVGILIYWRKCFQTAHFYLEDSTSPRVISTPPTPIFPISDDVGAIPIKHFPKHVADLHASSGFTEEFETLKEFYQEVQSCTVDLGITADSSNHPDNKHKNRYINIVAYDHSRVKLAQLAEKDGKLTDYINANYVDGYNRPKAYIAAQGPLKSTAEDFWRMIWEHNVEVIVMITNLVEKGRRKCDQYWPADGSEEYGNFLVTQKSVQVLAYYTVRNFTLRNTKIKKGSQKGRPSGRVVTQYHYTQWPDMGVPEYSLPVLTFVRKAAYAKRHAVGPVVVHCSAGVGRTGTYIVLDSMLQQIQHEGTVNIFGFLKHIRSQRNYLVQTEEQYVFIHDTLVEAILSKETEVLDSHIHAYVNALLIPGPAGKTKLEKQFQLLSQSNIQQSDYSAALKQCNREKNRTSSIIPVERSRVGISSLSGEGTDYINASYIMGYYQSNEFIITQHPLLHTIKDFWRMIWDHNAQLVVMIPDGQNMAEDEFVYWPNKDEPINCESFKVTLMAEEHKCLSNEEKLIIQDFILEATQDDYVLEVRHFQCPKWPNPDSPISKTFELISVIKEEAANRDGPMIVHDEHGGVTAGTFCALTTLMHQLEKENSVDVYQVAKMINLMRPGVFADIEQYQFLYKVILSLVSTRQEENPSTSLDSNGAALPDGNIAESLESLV

As for `O=C(Cc1ccc(SC(F)(F)F)cc1)NCc1ccc(SC(F)(F)F)cc1`, the inhibition in data set [1] and in data set [2] was at least 10% in each case. Besides, the concentration for half-maximal inhibition (IC50) is 800 nM in data set [3] and “Not Active” in data set [4].
Turning to `O=S(=O)(c1ccc(COc2ccc(S(=O)(=O)C(F)(F)F)cc2)cc1)C(F)(F)F`, the inhibition result in data set [1] and in [2] was “inactive” throughout. The molecule further came in with an IC50 in data set [5] of 3500 nM.
For the molecule `FC(F)(F)Sc1ccc(CNCc2ccc(SC(F)(F)F)cc2)cc1`, the inhibition in [1] and in data set [2] was at least 10% each time. Further, the IC50 is 100 nM in data set [3] and 700 nM in data set [4] (read-out: IC50).
In the case of `O=C(Nc1ccc(SC(F)(F)F)cc1)c1ccc(SC(F)(F)F)cc1`, the inhibition in data set [1] is at least 10%. Moreover, the inhibition result in data set [2] was “inactive”.
In the case of `O=C(Cc1ccc(S(=O)(=O)C(F)(F)F)cc1)Nc1ccc(S(=O)(=O)C(F)(F)F)cc1`, the inhibition in [1] and in data set [2] was at least 10% each time. The values for the IC50 in [3] and in [4] were over 10000 nM and “Not Active”, respectively.
Take `FC(F)(F)Sc1ccc(COc2ccc(SC(F)(F)F)cc2)cc1`: the inhibition in data set [1] and in data set [2] was at least 10% in each case. For the same molecule, the half-maximal inhibitory concentration (IC50) in [3] is 100 nM; in data set [4], “Not Active”. Further, the fold change (FC) in data set [6] is 2 to 3; in [7], 2. Besides, the outcome with PC-12 was Active. Besides, the concentration at 1 h in data set [8] lay within 500 to 1000 ng/mL; in data set [9] it was 100 to 300 ng/mL.
As to `FC(F)(F)Sc1ccc(CNc2ccc(SC(F)(F)F)cc2)cc1`, in [1], the inhibition was at least 10%. Besides, the inhibition result in [2] is “inactive”.
Turning to `O=C(Cc1ccc(SC(F)(F)F)cc1)Nc1ccc(SC(F)(F)F)cc1`, the inhibition in [1] is at least 10%. In addition, in [2], the inhibition entry is “inactive”.
For `O=C(NCc1ccc(SC(F)(F)F)cc1)c1ccc(SC(F)(F)F)cc1`, the inhibition in [1] and in [2] was at least 10% each time. The IC50 in [3] is over 100000 nM; in data set [4], “Not Active”.
`FC(F)(F)Sc1ccc(NCc2ccc(Cl)cc2)cc1`: in data set [1], the inhibition result was “inactive”.
Regarding `FC(F)(F)Sc1ccc(OCc2ccncc2)cc1`, in [1], the inhibition is under 10%. For the same molecule, in data set [2], the inhibition entry was “inactive”.
Turning to `FC(F)(F)Sc1ccc(NCc2ccccc2)cc1`, the inhibition in data set [1] and in [2] was at least 10% each time. The IC50 came out at 5000 nM in data set [3] and 1000 nM in data set [4] (read-out: IC50).
On to `O=S(=O)(c1ccc(OCc2ccc(SC(F)(F)F)cc2)cc1)C(F)(F)F`, for which the inhibition entry in data set [1] and in data set [2] was “inactive” in each case. Besides, the fold change (FC) in data set [6] was 2 to 3.
Regarding `FC(F)(F)Sc1ccc(CNCc2ccccc2)cc1`, the inhibition entry in data set [1] is “inactive”.
As for `O=C(Cc1ccc(S(=O)(=O)C(F)(F)F)cc1)NCc1ccc(S(=O)(=O)C(F)(F)F)cc1`, the inhibition in data set [1] was at least 10%. In addition, in [2], the inhibition result is “inactive”.
Taken in the same sequence, the figures for `O=C(Nc1ccc(S(=O)(=O)C(F)(F)F)cc1)c1ccc(S(=O)(=O)C(F)(F)F)cc1` were “inactive” and “inactive”.
Turning to `FC(F)(F)Sc1ccc(CN(Cc2ccc(SC(F)(F)F)cc2)Cc2ccc(SC(F)(F)F)cc2)cc1`, the inhibition in [1] is at least 10%; in data set [2], under 10%.
